Assay outcomes as filed in PubChem BioAssay.
Sampled rows, rich in hits. Any-hit rate of the full collection: about 3.2%.
Mcl1 Noxa PPI: Mcl-1/Noxa binding inhibitors, primary screen, biochemical, TR-FRET, 1536-well. TR-FRET Mcl-1/Noxa peptide binding, 2 h. inhibition, % at 21.7 µM. hit rate 1.5% among 220,000. AID 1022, 2008;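 active = compounds that cut the protein-peptide binding signal by more than 50% relative to plate controls in a single-dose test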;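 also: His-tagged Mcl-1 with rhodamine Noxa BH3 peptide and terbium anti-His antibody; 0% = Mcl-1 plus Noxa peptide wells and 100% = peptide-only wells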
Target sequence (Q07820 whole entry, looked up): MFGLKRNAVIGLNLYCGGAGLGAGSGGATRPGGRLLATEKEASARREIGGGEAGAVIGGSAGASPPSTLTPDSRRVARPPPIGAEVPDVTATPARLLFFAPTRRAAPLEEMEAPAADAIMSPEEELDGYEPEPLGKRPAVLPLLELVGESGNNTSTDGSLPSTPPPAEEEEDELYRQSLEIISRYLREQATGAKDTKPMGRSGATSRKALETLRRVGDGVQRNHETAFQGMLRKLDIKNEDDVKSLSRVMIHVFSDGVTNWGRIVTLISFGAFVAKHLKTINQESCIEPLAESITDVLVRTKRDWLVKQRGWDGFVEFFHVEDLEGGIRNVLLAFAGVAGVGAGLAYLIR
Mcl1-Bid inh: Mcl-1/Bid binding inhibitors, primary screen, biochemical, TR-FRET, 1536-well; TR-FRET Mcl-1/Bid-Dy647 peptide binding; inhibition, % at 21.7 µM; hit rate 0.97% among 220,000;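 active = compounds that cut the binding signal by more than half at the single screening dose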;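 also: His-tagged Mcl-1 with europium anti-His antibody binding Bid BH3 peptide; 0% = Mcl-1 plus peptide wells and 100% = peptide-only wells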
14-3-3 Bad inh: inhibitors of 14-3-3 zeta/Bad binding, primary screen, biochemical, TR-FRET, bovine 14-3-3 zeta; TR-FRET 14-3-3zeta/Dy647-pBad peptide displacement, 1 h; hit rate 0.71% among 220,000; 14-3-3 protein zeta/delta (Bos taurus), P63103; inhibition, % at 21.7 µM;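 active = inhibition above about 70%, limit read from the data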;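 also: 0% = full 14-3-3 plus peptide FRET controls and 100% = background without 14-3-3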
Target sequence (P63103 whole entry, looked up): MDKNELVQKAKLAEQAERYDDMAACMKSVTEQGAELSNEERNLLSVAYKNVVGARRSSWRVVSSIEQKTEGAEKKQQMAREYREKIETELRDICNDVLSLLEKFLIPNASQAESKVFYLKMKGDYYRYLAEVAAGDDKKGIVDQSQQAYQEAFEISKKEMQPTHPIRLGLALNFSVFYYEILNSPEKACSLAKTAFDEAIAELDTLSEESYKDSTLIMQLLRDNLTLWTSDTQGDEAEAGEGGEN
Calb biofilm kill: clotrimazole potentiators killing C. albicans biofilm, primary screen, 4-compound mixtures. C. albicans biofilm persisters + clotrimazole, fluorescence viability; primary screen in compound mixtures of four per well. inhibition, % at 7.6 µM. hit rate 0.02% among 120,000;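 active = inhibition above 30.3% in the primary screen of four-compound pools, then above 30% when the compound was retested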;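 also: compounds exposed to preformed 24 h biofilms for 48 h; 0% = untreated biofilm control and 100% = clotrimazole plus chlorhexidine kill blank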
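Test system: C. albicans biofilms. Buffer or medium: RPMI/MOPS medium, pH 7.0. Timing: 48 h compound exposure at 37 °C. Technique: Alamar Blue fluorescence. Evaluation: percent inhibition of biofilm viability.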
Bim-Mcl-1: inhibitors of Bim peptide binding to Mcl-1, primary screen, biochemical, bead-based flow cytometry, multiplex. hit rate 0.1% among 190,000. Bim peptide-Mcl-1 binding. inhibition, % at 10 µM. Induced myeloid leukemia cell differentiation protein Mcl-1 (Homo sapiens), Q07820; in the data active = inhibition above about 40%;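 also: 0% = no compound tracer wells and 100% = peptide blocker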
Hck Nef HTS: inhibitors of Nef-activated human Hck kinase, primary screen, biochemical, Z-Lyte FRET, 384-well, Hck-YEEI; Recombinant Hck-YEEI plus Nef, Z-Lyte FRET kinase assay; inhibition, % at 20 µM; hit rate 0.68% among 220,000;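 active = Hck-Nef kinase inhibition above about 50%, limit read from the data; inactive = inhibition below that limit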;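 also: 0% = DMSO with Hck plus Nef and 100% = Hck alone without Nef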
* hit, by the source's call.

`COc1cc(C(=O)N/N=C\c2ccccc2)c([N+](=O)[O-])c(OC)c1OC` gave Mcl1 Noxa PPI 5, Mcl1-Bid inh 95*, 14-3-3 Bad inh -11, Calb biofilm kill 14, Bim-Mcl-1 0 and Hck Nef HTS 1.
`N=c1n(Cc2ccccc2)c2ccccc2n1CC(O)COc1ccccc1` (stereo not drawn) gave Mcl1 Noxa PPI 19, Mcl1-Bid inh 64*, 14-3-3 Bad inh 10, Bim-Mcl-1 1 and Hck Nef HTS 3.
O=C(N/N=C/c1cccnc1)c1cc2ccccc2o1 was read as Mcl1 Noxa PPI -2, Mcl1-Bid inh -13, 14-3-3 Bad inh -9, Calb biofilm kill 0, Bim-Mcl-1 -4 and Hck Nef HTS 5.
Screening CC(=O)Nc1ccc(S(=O)(=O)C(C#N)c2nc3ccccc3nc2NCCO)cc1 (stereo not drawn) returned Mcl1 Noxa PPI 0, Mcl1-Bid inh -1, 14-3-3 Bad inh 2, Calb biofilm kill 4 and Hck Nef HTS 148*.
CCC1CN(C(=O)Nc2ccc(C)cc2)c2cc(C)ccc2O1 (stereo not drawn) was read as Mcl1 Noxa PPI -1, Mcl1-Bid inh -30, 14-3-3 Bad inh -8, Calb biofilm kill 1, Bim-Mcl-1 1 and Hck Nef HTS 11.
For CC(=O)Oc1ccc2ccc(=O)oc2c1 the results were Mcl1 Noxa PPI 1, Mcl1-Bid inh -3, 14-3-3 Bad inh 4, Calb biofilm kill 19, Bim-Mcl-1 -1 and Hck Nef HTS 122*.
O=C(O)C1CC(c2ccc(F)cc2)=NO1 (stereo not drawn) was read as Mcl1 Noxa PPI 63*, Mcl1-Bid inh -29, 14-3-3 Bad inh -8, Bim-Mcl-1 -3 and Hck Nef HTS 0.
Screening C=CCN1C(=O)C2(C(C#N)=C(N)Oc3n[nH]c(CCC)c32)c2ccccc21 (stereo not drawn) returned Mcl1 Noxa PPI -18, Mcl1-Bid inh -13, 14-3-3 Bad inh 0, Bim-Mcl-1 0 and Hck Nef HTS 0.
`Cc1ccc2nc(C)cc(Nc3ccc([N+](=O)[O-])cc3)c2c1` gave Mcl1 Noxa PPI 49, Mcl1-Bid inh 49, 14-3-3 Bad inh 77*, Calb biofilm kill 16, Bim-Mcl-1 -2 and Hck Nef HTS 25.
O=c1oc2ccccc2c(Nc2cc3ccccc3cc2O)c1[N+](=O)[O-] was read as Mcl1 Noxa PPI 53*, Mcl1-Bid inh -23, 14-3-3 Bad inh -12, Calb biofilm kill -12, Bim-Mcl-1 -5 and Hck Nef HTS 30.
For CC1=Nc2cccc3cccc(c23)N1C the results were Mcl1 Noxa PPI 61*, Mcl1-Bid inh -38, 14-3-3 Bad inh 7, Calb biofilm kill 8, Bim-Mcl-1 -3 and Hck Nef HTS 20.
For CC1(C(=O)OCc2cc(=O)n3cc(Br)ccc3n2)CC1(Cl)Cl (stereo not drawn) the results were Mcl1 Noxa PPI -6, Mcl1-Bid inh -3, 14-3-3 Bad inh -6, Calb biofilm kill -6, Bim-Mcl-1 -3 and Hck Nef HTS 24.
For Cc1n[nH]c(C)c1S(=O)(=O)N1CCN(c2ccccn2)CC1 the results were Mcl1 Noxa PPI -10, Mcl1-Bid inh 70*, 14-3-3 Bad inh -7, Bim-Mcl-1 -3 and Hck Nef HTS -2.
Screening Cc1[nH][nH]c(=O)c1C(c1ccc(-c2cccc(C(=O)O)c2)o1)c1c(C)[nH][nH]c1=O returned Mcl1 Noxa PPI 13, Mcl1-Bid inh -92, 14-3-3 Bad inh 5, Calb biofilm kill 9, Bim-Mcl-1 0 and Hck Nef HTS 24.
Screening CCc1nc(NCc2ccc3c(c2)OCO3)c2oc3ccccc3c2n1 returned Mcl1 Noxa PPI 28, Mcl1-Bid inh 24, 14-3-3 Bad inh 66, Bim-Mcl-1 0 and Hck Nef HTS 1.
CCN(CC)Cc1c(O)c(Cl)cc2c3c(c(=O)oc12)CCCC3 was read as Mcl1 Noxa PPI 6, Mcl1-Bid inh -24, 14-3-3 Bad inh -6, Bim-Mcl-1 -3 and Hck Nef HTS 113*.
Screening CS(=O)(=O)c1[nH]nc(-c2ccccc2)c1C#N returned Mcl1 Noxa PPI -7, Mcl1-Bid inh -8, 14-3-3 Bad inh 1, Calb biofilm kill 14 and Hck Nef HTS 1.
`COc1ccc(C(=O)C(C)Oc2cccc(NC(=O)c3cccc([N+](=O)[O-])c3)c2)cc1` (stereo not drawn) gave Mcl1 Noxa PPI -7, Mcl1-Bid inh 8, 14-3-3 Bad inh 3, Calb biofilm kill 19, Bim-Mcl-1 -6 and Hck Nef HTS -1.
Cc1ccc(S(=O)(=O)c2c(N)n(CCC(C)C)c3nc4ccccc4nc23)cc1 was read as Mcl1 Noxa PPI -19, Mcl1-Bid inh -10, 14-3-3 Bad inh 9, Bim-Mcl-1 -6 and Hck Nef HTS 22.
COCCOn1c(SCCOC)nc2ccccc2c1=O was read as Mcl1 Noxa PPI -1, Mcl1-Bid inh 20, 14-3-3 Bad inh 24, Calb biofilm kill 9 and Hck Nef HTS 11.
`Cc1sc(N/N=C/c2cc([N+](=O)[O-])ccc2O)nc1-c1ccccc1` gave Mcl1 Noxa PPI 11, Mcl1-Bid inh -2, 14-3-3 Bad inh -4, Calb biofilm kill 17, Bim-Mcl-1 -2 and Hck Nef HTS 25.
Screening O=C(O)c1c[nH]c2c(C(F)(F)F)cccc2c1=O returned Mcl1 Noxa PPI 7, Mcl1-Bid inh 53*, 14-3-3 Bad inh 39, Bim-Mcl-1 -1 and Hck Nef HTS 1.
CCc1sc(C(C2C(=O)CC(C)(C)CC2=O)C2C(=O)CC(C)(C)CC2=O)cc1[N+](=O)[O-] was read as Mcl1 Noxa PPI 48, Mcl1-Bid inh 33, 14-3-3 Bad inh -4, Calb biofilm kill 19, Bim-Mcl-1 5 and Hck Nef HTS 16.
Screening CCCCN(C)C(=O)C1CCN(CCCc2ccccc2)CC1 returned Mcl1 Noxa PPI 28, Mcl1-Bid inh 31, 14-3-3 Bad inh 80*, Bim-Mcl-1 1 and Hck Nef HTS 1.
Screening CNc1sc(C(=O)c2cccs2)c(N)c1-c1nc2ccccc2s1 returned Mcl1 Noxa PPI 56*, Mcl1-Bid inh -26, 14-3-3 Bad inh 11, Bim-Mcl-1 3 and Hck Nef HTS -1.
Oc1ccc(/C=N/Nc2ccnc3cc(Cl)ccc23)c(O)c1 was read as Mcl1 Noxa PPI 88*, Mcl1-Bid inh 57*, 14-3-3 Bad inh 66, Calb biofilm kill 15 and Hck Nef HTS 16.
For Cc1nc(-c2cccc(S(=O)(=O)N3CCC(C)CC3)c2)cs1 the results were Mcl1 Noxa PPI -5, Mcl1-Bid inh -16, 14-3-3 Bad inh -1, Bim-Mcl-1 -4 and Hck Nef HTS -3.
